The source made the active and inactive calls. No cut-off for these calls is given here.
Legend:
[1] = test system: Mus musculus; experiment: Antinociceptive activity in sc dosed CD-1 mouse assessed as inhibition of acetic acid-induced writhing treated 30 mins prior to test followed by acetic acid challenge measured for 10 mins starting 5 mins post acetic acid challenge; format: functional
Procedure, shortened: (§1)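 Male CD1 mice (30–35 g, 6–8 weeks) given compound or saline sc at 10 μL/g. […] ED50 by Litchfield–Wilcoxon from dose–response. Doses expressed as salts; ≥5 mice per group, each used once.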

[2] = target: Kappa-type opioid receptor (Homo sapiens) (UniProt P41145); experiment: Agonist activity at human kappa opioid receptor expressed in CHO cell membranes after 60 mins by [35S]GTPgammaS binding assay relative to U69,593; format: functional
Sequence of Kappa-type opioid receptor (Homo sapiens) (P41145 whole entry): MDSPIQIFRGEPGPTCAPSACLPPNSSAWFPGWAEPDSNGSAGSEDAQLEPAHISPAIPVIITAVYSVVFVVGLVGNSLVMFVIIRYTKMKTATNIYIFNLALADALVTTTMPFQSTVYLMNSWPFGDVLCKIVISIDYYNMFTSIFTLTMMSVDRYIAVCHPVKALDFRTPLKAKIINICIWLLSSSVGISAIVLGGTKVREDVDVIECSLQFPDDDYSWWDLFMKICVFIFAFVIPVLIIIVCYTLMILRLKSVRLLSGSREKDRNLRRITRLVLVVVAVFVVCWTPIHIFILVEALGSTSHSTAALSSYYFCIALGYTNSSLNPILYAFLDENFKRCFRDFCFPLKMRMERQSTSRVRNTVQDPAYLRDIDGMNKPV
Procedure, shortened: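 Membranes (8–15 μg) from CHO cells stably expressing human KOP, in 20 mM HEPES, 10 mM MgCl2, 100 mM NaCl, pH 7.4. Incubated with 0.05 nM [35S]GTPγS, 10 μM GDP and graded compound for 60 min at 25 °C. Nonspecific binding with 10 μM GTPγS; basal binding without ligand. Filtered and counted. Efficacy given as % stimulation relative to U69,593. Duplicates, ≥3 experiments.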

[3] = test system: Mus musculus; experiment: Antinociceptive activity in CD-1 mouse assessed as inhibition of acetic acid-induced writhing at 5 mg/kg, sc treated 30 mins prior to test followed by acetic acid challenge measured for 10 mins starting 5 mins post acetic acid challenge in presence of KOP receptor antagonist nor-BNI; format: functional, organism-based
Procedure, shortened: (§2)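 Writhing test in male CD1 mice: nor-BNI 20 mg/kg sc given 24 h before sc test compound. Acetic acid 0.6% ip at 25 min after compound; writhes counted for 10 min. Inhibition calculated as % reduction against saline controls. ≥5 mice per group.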

[4] = test system: Mus musculus; experiment: Toxicity in CD-1 mouse assessed as motor impairment at 10 to 20 mg/kg, sc treated 30 mins prior to test by rotarod test; format: organism-based; conditions: in vivo, 0.5 h
[5] = test system: Mus musculus; experiment: Toxicity in CD-1 mouse assessed as motor impairment at 5 mg/kg, sc treated 30 mins prior to test by rotarod test; format: organism-based; conditions: in vivo, 0.5 h
[6] = test system: Mus musculus; experiment: Antinociceptive activity in CD-1 mouse assessed as inhibition of acetic acid-induced writhing at […], sc treated 30 mins prior to test followed by acetic acid challenge measured for 10 mins starting 5 mins post acetic acid challenge in presence of KOP receptor antagonist nor-BNI; format: functional, organism-based
[7] = test system: Mus musculus; experiment: Toxicity in CD-1 mouse assessed as motor impairment at 5 to 10 mg/kg, sc treated 30 mins prior to test by rotarod test; format: organism-based; conditions: in vivo, 0.5 h
[8] = test system: Mus musculus; experiment: Toxicity in CD-1 mouse assessed as motor impairment at […], sc treated 30 mins prior to test by rotarod test; format: organism-based; conditions: in vivo, 0.5 h
[9] = test system: Mus musculus; experiment: Antinociceptive activity in CD-1 mouse assessed as inhibition of acetic acid-induced writhing at 1 mg/kg, sc treated 30 mins prior to test followed by acetic acid challenge measured for 10 mins starting 5 mins post acetic acid challenge in presence of KOP receptor antagonist nor-BNI; format: functional, organism-based; procedure, shortened: as §2
[10] = test system: Mus musculus; experiment: Toxicity in CD-1 mouse assessed as motor impairment at 15 mg/kg, sc treated 30 mins prior to test by rotarod test; format: organism-based; conditions: in vivo, 0.5 h
[11] = test system: Mus musculus; experiment: Antinociceptive activity in CD-1 mouse assessed as inhibition of acetic acid-induced writhing at 10 mg/kg, sc treated 30 mins prior to test followed by acetic acid challenge measured for 10 mins starting 5 mins post acetic acid challenge; format: functional, organism-based; procedure, shortened: as §1
[12] = target: Kappa-type opioid receptor (Homo sapiens) (UniProt P41145)
[13] = test system: Mus musculus; experiment: In vivo antagonist activity at kappa opioid receptor in CD-1 mouse assessed as reversal of U50,488-induced inhibition of acetic acid-mediated writhing at 10 mg/kg, sc treated 15 mins prior to U50,488 measured for 10 mins starting 5 mins post acetic acid challenge; format: functional, organism-based
Procedure, shortened: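 Male CD1 mice received test compound 10 mg/kg sc, then U50,488 2 mg/kg sc 15 min later. Acetic acid 0.6% ip given 25 min after U50,488 dosing; writhes counted for 10 min. Compared with saline controls. ≥5 mice per group, sc volume 10 μL/g.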

[14] = test system: Mus musculus; experiment: Toxicity in CD-1 mouse assessed as motor impairment at 7.5 mg/kg, sc treated 30 mins prior to test by rotarod test; format: organism-based; conditions: in vivo, 0.5 h

Row | SMILES | inhibition [1] | Efficacy [2] | other results
1 | Oc1cccc(CCN(CCc2cccc(O)c2F)CC2CCC2)c1 | Dose-dependent effect | – | –
2 | c1ccc(CCN(CCc2ccccc2)CC2CCC2)cc1 | – | 91.9% | –
3 | CC(C)CCN(CCc1ccccc1)CCc1cccc(O)c1 | Dose-dependent effect | – | –
4 | Oc1cccc(CCN(CCc2ccccc2)CC2CC2)c1 | Dose-dependent effect | – | inhibition [3]: inactive; Activity [4]: Non-Toxic
5 | Cl.Oc1cccc(CCN(CCc2ccccc2)CC2CCCCC2)c1 | Dose-dependent effect | – | Activity [5]: Non-Toxic; inhibition [6]: inactive
6 | Oc1cccc(CCN(CCc2ccccc2)CC2CCC2)c1 | – | – | Activity [7]: Non-Toxic
7 | C=CCN(CCc1ccc(O)cc1)CCc1cccc(O)c1 | – | 29.8% | –
8 | Cl.Oc1cccc(CCN(CCc2ccccc2)CC2CCCC2)c1 | Dose-dependent effect | 82.8% | Activity [8]: Non-Toxic; inhibition [9]: inactive
9 | Cl.Oc1cccc(CCN(CCc2ccccc2)CC2CCC2)c1F | Dose-dependent effect | 66.1% | Activity [10]: Non-Toxic
10 | Oc1ccc(CCN(CCc2cccc(O)c2)CC2CCC2)cc1 | Dose-dependent effect | – | –
11 | Oc1cccc(CCN(CCc2cccc(O)c2)CC2CCCC2)c1 | Dose-dependent effect | 80.4% | –
12 | Oc1cccc(CCN(CCc2cccc(O)c2)CC2CC2)c1 | Dose-dependent effect | – | –
13 | Oc1ccc(CCN(CCc2cccc(O)c2)CC2CC2)cc1 | – | – | inhibition [11]: inactive; Ke [12]: 24.3 nM; inhibition [13]: Active
14 | Oc1cccc(CCN(CCc2ccccc2)Cc2ccccc2)c1 | Dose-dependent effect | 79.5% | –
15 | CC(C)CCN(CCc1cccc(O)c1)CCc1cccc(O)c1 | Dose-dependent effect | – | –
16 | Cl.Oc1cccc(CCN(CCc2ccccc2)CC2CCCCC2)c1F | Dose-dependent effect | 88.9% | Activity [14]: Non-Toxic
17 | Oc1ccc(CCN(CCc2cccc(O)c2)CC2CCCCC2)cc1 | Dose-dependent effect | 84.3% | –
18 | Oc1ccc(CCN(CCc2cccc(O)c2F)CC2CCC2)cc1 | Dose-dependent effect | – | –
19 | Oc1cccc(CCN(CCc2cccc(O)c2)CC2CCCCC2)c1 | Dose-dependent effect | 91.1% | –
20 | Oc1cccc(CCN(CCc2cccc(O)c2)CC2CCC2)c1 | Dose-dependent effect | – | –
